Laboratory results reported in publication PMC8554411 (Pharmacology Research & Perspectives, 2021).
Where “and” joins values, the source holds several entries; their conditions need not be identical. Identical values can stand only once.

Key:
human mu opioid receptor [1] = molecular target: T1, human mu opioid receptor (Homo sapiens, UniProt P35372); assay type: cell-based
human mu opioid receptor [2] = molecular target: T1, human mu opioid receptor; experiment: cell-based; conditions: HEK293, read-out: DAMGO Emax, inhibition of forskolin stimulated cAMP levels
mu opioid receptor [3] = molecular target: mu opioid receptor (Rattus norvegicus, UniProt P33535); assay type: in vivo
Chain of mu opioid receptor (Rattus norvegicus, UniProt P33535) (P33535 whole entry): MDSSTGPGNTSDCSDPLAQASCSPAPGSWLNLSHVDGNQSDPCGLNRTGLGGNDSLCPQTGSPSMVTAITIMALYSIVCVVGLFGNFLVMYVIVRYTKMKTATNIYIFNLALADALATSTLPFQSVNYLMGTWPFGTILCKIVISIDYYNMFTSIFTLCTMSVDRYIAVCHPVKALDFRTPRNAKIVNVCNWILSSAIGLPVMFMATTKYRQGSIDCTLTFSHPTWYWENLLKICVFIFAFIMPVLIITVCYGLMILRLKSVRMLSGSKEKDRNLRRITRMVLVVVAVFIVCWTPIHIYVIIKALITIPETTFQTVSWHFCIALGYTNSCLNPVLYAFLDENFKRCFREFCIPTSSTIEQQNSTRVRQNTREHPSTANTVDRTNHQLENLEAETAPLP

delta opioid receptor = delta opioid receptor (Rattus norvegicus, UniProt P33533); assay type: in vivo
Chain of delta opioid receptor (P33533 whole entry): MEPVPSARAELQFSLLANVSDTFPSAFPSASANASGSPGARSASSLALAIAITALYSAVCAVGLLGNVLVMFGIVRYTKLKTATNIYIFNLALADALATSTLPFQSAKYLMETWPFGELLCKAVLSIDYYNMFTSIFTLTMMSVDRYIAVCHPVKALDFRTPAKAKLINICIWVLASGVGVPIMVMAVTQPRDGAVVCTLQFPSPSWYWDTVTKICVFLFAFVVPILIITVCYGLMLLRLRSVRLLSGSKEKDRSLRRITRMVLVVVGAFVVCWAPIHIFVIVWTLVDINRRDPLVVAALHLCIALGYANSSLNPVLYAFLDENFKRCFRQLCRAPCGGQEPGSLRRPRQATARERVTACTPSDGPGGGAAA

[4] = molecular target: human kappa opioid receptors (Homo sapiens, UniProt P41145); assay type: cell-based
Chain of human kappa opioid receptors (P41145 whole entry): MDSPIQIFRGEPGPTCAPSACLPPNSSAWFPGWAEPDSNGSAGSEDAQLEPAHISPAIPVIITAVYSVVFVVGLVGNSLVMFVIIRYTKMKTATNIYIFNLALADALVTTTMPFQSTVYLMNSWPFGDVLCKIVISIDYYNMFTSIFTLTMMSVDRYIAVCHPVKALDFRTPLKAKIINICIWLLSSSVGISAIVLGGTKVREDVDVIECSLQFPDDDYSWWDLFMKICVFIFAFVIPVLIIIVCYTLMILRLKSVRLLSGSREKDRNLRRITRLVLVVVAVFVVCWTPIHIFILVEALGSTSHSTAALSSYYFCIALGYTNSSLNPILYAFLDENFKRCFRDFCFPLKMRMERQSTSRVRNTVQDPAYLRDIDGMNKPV

[5] = molecular target: human delta opioid receptors (Homo sapiens, UniProt P41143); assay type: cell-based; conditions: MCAM 20 nM
Chain of human delta opioid receptors (P41143 whole entry): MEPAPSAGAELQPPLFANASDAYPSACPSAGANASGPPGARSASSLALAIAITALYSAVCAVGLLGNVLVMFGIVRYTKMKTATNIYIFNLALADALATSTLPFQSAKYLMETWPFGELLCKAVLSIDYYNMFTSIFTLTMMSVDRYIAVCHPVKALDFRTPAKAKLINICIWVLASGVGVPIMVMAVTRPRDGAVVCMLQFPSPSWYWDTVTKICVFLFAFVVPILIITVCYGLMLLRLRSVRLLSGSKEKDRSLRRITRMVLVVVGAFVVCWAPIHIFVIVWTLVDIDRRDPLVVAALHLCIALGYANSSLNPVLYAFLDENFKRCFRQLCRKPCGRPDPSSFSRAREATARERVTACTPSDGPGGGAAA
Summary of the method: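 HEK293 cells stably co-expressing the GloSensor 22F cAMP sensor and human delta receptor were kept under hygromycin B/G418 selection and plated at 40 000/well. They were loaded 2 h in the dark at 30°C with 450 μg/ml D-luciferin. Antagonist was added 15 min before agonist or during loading; for washout, medium was replaced twice. Luminescence was read at 30°C, 1 Hz: 5 min baseline, 5 min agonist, then 30 min forskolin (10 μM). Results were expressed as % forskolin stimulation; ≥4 experiments, triplicate.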

mu opioid receptor [6] = conditions: mice treated with MCAM; cited from earlier work
kappa opioid receptor = kappa opioid receptor (Rattus norvegicus, UniProt P34975); conditions: in vivo
Chain of kappa opioid receptor (P34975 whole entry): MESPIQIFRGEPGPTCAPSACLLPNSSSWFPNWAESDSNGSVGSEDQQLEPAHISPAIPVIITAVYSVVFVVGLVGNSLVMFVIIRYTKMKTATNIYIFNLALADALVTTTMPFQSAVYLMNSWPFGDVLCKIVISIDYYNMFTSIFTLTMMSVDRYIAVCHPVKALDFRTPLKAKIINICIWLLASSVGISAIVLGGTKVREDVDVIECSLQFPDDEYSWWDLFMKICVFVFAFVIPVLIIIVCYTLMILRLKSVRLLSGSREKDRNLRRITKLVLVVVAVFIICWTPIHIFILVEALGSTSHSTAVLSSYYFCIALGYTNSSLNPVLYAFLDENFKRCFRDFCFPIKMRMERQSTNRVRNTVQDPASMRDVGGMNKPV

human mu opioid receptor [7] = molecular target: T1, human mu opioid receptor; assay type: cell-based; remark: listed apart in the source

T1 sequence (P35372 whole entry): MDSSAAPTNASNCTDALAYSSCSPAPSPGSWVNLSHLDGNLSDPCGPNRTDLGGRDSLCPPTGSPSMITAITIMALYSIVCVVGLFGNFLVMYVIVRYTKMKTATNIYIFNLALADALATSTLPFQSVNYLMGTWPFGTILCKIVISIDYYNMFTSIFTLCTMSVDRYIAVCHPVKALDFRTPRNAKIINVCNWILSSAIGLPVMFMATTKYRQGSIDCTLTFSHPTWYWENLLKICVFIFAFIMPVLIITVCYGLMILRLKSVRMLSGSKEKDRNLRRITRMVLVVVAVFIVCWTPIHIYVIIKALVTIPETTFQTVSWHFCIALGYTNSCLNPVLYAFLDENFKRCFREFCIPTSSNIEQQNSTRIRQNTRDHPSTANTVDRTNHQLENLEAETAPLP

With `C[C@@H](NC(=O)[C@@H](N)Cc1ccc(O)cc1)C(=O)NCC(=O)N(C)[C@@H](Cc1ccccc1)C(=O)NCCO` [DAMGO, [D‐Ala^2,N‐MePhe^4,Gly‐ol^5]‐enkephalin] the “Emax (maximal inhibition of forskolin-stimulated cAMP levels) by DAMGO” value (human mu opioid receptor [1]) was 43% ± 2% and 46% ± 3% and 48% ± 5%, the “response to DAMGO (inhibition of forskolin-stimulated cAMP levels)” value (human mu opioid receptor [1]) was “essentially abolished” and the Emax (human mu opioid receptor [2]) was 85%. For the same compound, the “effect of agonist on PGE2-stimulated thermal allodynia” value (mu opioid receptor [3]; DAMGO 20 μg i.pl., vehicle pretreatment, rat hindpaw) was “reduced”.
For `Cc1ccc(/C=C/C(=O)N[C@@]23CCC(=O)[C@@H]4Oc5c(O)ccc6c5[C@@]42CCN(CC2CC2)[C@@H]3C6)cc1` [MCAM, 14β‐(4′‐methylcinnamoylamido)‐7,8‐dihydro‐N‐cyclopropylmethyl‐normorphinone], the “effect of antagonist on the antinociceptive response to DPDPE” value (delta opioid receptor; MCAM 0.5 μg/50 μl i.pl., 15 min pretreatment) was “antagonized”, the “effect of antagonist on DPDPE-mediated antinociceptive response” value (delta opioid receptor; tested 24 h after MCAM administration i.pl.) was “did not block” and the “change in the maximal response to U50488” value [4] was “no change”. The “rightward shift of the curve for U50488 by the antagonist” value [4] was ~ 10 fold, the “effect of washout on antagonism at kappa receptors” value ([4]; MCAM 50 nM, 2 h, then wash) was “fully reversed” and the “change in the maximal response to DPDPE” value ([5]; 15 min or 2 h pretreatment) was “no change”. For the same compound, the “rightward shift of the curve for DPDPE by the antagonist” value ([5]; 15 min or 2 h pretreatment) was ~ 10 fold, the “effect of washout on antagonism at delta receptors” value ([5]; 2 h, then wash) was “fully reversed” and the “3H-DAMGO binding in brain tissue” value (mu opioid receptor [6]) was “reduced”. For the same compound, the “effect of antagonist alone on forskolin-stimulated cAMP levels” value (human mu opioid receptor [1]) was “did not alter”, the “effect of washout on antagonism of DAMGO” value (human mu opioid receptor [1]) was “did not alter” and the “effect of washout on the reduction of the DAMGO maximal response” value (human mu opioid receptor [1]) was “insensitive to washout”. For the same compound, the “rightward shift of the morphine concentration response curve by the antagonist” value (human mu opioid receptor [1]) was 10 fold, the “effect of antagonist on the antinociceptive response to DAMGO” value (mu opioid receptor [3]; MCAM 0.25 μg/50 μl i.pl., 15 min pretreatment) was “antagonized” and the “effect of antagonist on U50488-mediated antinociceptive response” value (kappa opioid receptor) was “did not block”. For the same compound, the “effect of antagonist on the antinociceptive response to U50488” value (kappa opioid receptor) was “antagonized”.
With `COC(=O)/C=C/C(=O)N[C@@H]1CC[C@@]2(O)[C@H]3Cc4ccc(O)c5c4[C@@]2(CCN3CC2CC2)[C@H]1O5` [β‐FNA, β‐funaltrexamine] the “rightward shift of the DAMGO curve by the antagonist” value (human mu opioid receptor [7]) was “about 100 fold”, the “effect of antagonist alone on forskolin-stimulated cAMP levels” value (human mu opioid receptor [1]) was “had no effect” and the “effect of washout on antagonism of DAMGO” value (human mu opioid receptor [1]) was “not sensitive to washout”.
